Calls of active or inactive are those of the source. The calls are words filed in the database; no cut-off is given here.
Experiments:
[1] = Selectivity index, ratio of CC50 for human MT4 cells to EC50 for HIV-1 3B; type: toxicity, cell-based; settings: read-out: Ratio CC50/EC50
Outline: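 Calculated as CC50/EC50, both from MT-4 cells: CC50 from the parallel viability assay, EC50 from the 5-day HIV-1 IIIB cytopathicity assay.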

[2] = system: Human immunodeficiency virus 2; experiment: Antiviral activity against HIV-2 ROD; type: functional, organism-based; settings: ISOLATE ROD
[3] = Cytotoxicity against human MT4 cells assessed as cell viability; type: cell-based
Outline: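 Uninfected MT-4 cells run in parallel with the antiviral assay. CC50 = concentration reducing MT-4 cell viability by 50%.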

[4] = system: Human immunodeficiency virus 1; experiment: Antiviral activity against HIV-1 3B infected in human MT4 cells assessed as inhibition of virus-induced cytopathic effect after 5 days; type: functional, organism-based; settings: Human immunodeficiency virus 1, 3B, MT4, 120 h
Outline: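 MT-4 cells infected with HIV-1 IIIB at ~100 times the CCID50 per ml, mixed 1:1 with serial compound dilutions, incubated at 37 °C for 5 days. Viable cell number then determined. EC50 = concentration reducing virus-induced cytopathicity by 50%.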

[5] = target: Human immunodeficiency virus type 1 reverse transcriptase (Human immunodeficiency virus 1, UniProt Q72547); experiment: Inhibition of GST-tagged recombinant wild type HIV-1 reverse transcriptase p66/p51 RNA-dependent DNA polymerase activity expressed in Escherichia coli JM109 using dTTP as substrate after 40 mins by spectrofluorometric analysis
[6] = system: Human immunodeficiency virus 1; experiment: Antiviral activity against NNRTI-resistant HIV-1 RES056 harboring reverse transcriptase K103N/Y181C double mutant; type: functional, organism-based
Outline: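 MT-4 cells were infected with virus at about 100 times the CCID50 per ml of cell suspension and mixed with serial compound dilutions. They were incubated 5 days at 37 °C, then viable cells were counted. EC50 is the concentration that reduces virus-induced cytopathic effect by 50%. Cytotoxicity was measured in parallel in MT-4 cells.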

SMILES	selectivity ratio [1]	Activity [2]	CC50 [3] [µM]	EC50 [4] [µM]	IC50 [5] [µM]	Activity [6]
Cc1cc(C)cc(Cn2c(SCC(=O)Nc3ccccc3Br)nc3ccccc32)c1	≥ 128	inactive	≥ 144	1.12	15	inactive
Cc1cc(C)cc(Cn2c(SCC(=O)Nc3ccc(S(C)(=O)=O)cc3Cl)nc3ccccc32)c1	196	inactive	106	0.54	1.93	inactive
Cc1cc(C)cc(Cn2c(=S)[nH]c3ccccc32)c1	4	inactive	5.74	1.3	27.2	inactive
Cc1cc(C)cc(Cn2c(SCC(=O)Nc3ccccc3Br)nc3ccc(Cl)cc32)c1	5	inactive	174	32.5	> 233	inactive
Cc1cc(C)cc(S(=O)(=O)n2c(SCC(=O)Nc3ccccc3[N+](=O)[O-])nc3ccc(Cl)cc32)c1	> 182	inactive	> 235	1.3	37	inactive
Cc1ccnc2c1NC(=O)c1cccnc1N2C1CC1 [NEVIRAPINE]			> 15			
COC(=O)c1ccc(NC(=O)CSc2nc3ccccc3n2S(=O)(=O)c2cc(C)cc(C)c2)c(Cl)c1	1320	inactive	145	0.11	162	inactive
Cc1cc(C)cc(Cn2c(SCC(=O)Nc3ccc(S(N)(=O)=O)cc3Cl)nc3ccc(Cl)cc32)c1	< 1	inactive	≥ 18.6	≥ 22.6	86.6	inactive
Cc1cc(C)cc(Cn2c(=S)[nH]c3ccc(Cl)cc32)c1	4	inactive				inactive
COC(=O)c1ccc(NC(=O)CSc2nc3ccccc3n2Cc2cc(C)cc(C)c2)c(Cl)c1	32	inactive	191	6.03	40.3	inactive
Cc1cc(C)cc(S(=O)(=O)n2c(SCC(=O)Nc3ccc(C)cc3Cl)nc3ccccc32)c1	135	inactive	5.4	0.04	0.55	inactive
Cc1cc(C)cc(S(=O)(=O)n2c(SCC(=O)Nc3ccccc3Br)nc3ccc(Cl)cc32)c1	37	inactive	145	3.86	63.5	inactive
Cc1cc(C)cc(S(=O)(=O)n2c(=S)[nH]c3ccccc32)c1	455	inactive	41	0.09	1.35	inactive
Cc1cc(C)cc(S(=O)(=O)n2c(SCC(=O)Nc3ccccc3[N+](=O)[O-])nc3ccccc32)c1	≥ 652	inactive	≥ 26.1	0.04	100	inactive
Cc1cc(C)cc(Cn2c(SCC(=O)Nc3ccccc3Cl)nc3ccc(Cl)cc32)c1	7	inactive	141	19.6	> 255	inactive
Cc1cc(C)cc(Cn2c(SCC(=O)Nc3ccccc3Cl)nc3ccccc32)c1	99	inactive	111	1.12	42.1	inactive
Cc1cc(C)cc(S(=O)(=O)n2c(SCC(=O)Nc3ccccc3Br)nc3ccccc32)c1	≥ 3930	inactive		0.06	0.18	inactive

SMILES	selectivity ratio [1]	Activity [2]	CC50 [3] [µM]	EC50 [4] [µM]	IC50 [5] [µM]	Activity [6]
Cc1cc(C)cc(S(=O)(=O)n2c(SCC(=O)Nc3ccc(C)cc3Cl)nc3ccc(Cl)cc32)c1	> 149	inactive	> 234	1.57	46.4	inactive
Cc1cc(C)cc(S(=O)(=O)n2c(SCC(=O)Nc3ccccc3Cl)nc3ccc(Cl)cc32)c1	56	inactive	99.3	1.77	18.6	inactive
COC(=O)c1ccc(NC(=O)CSc2nc3ccc(Cl)cc3n2S(=O)(=O)c2cc(C)cc(C)c2)c(Cl)c1	≥ 27	inactive	≥ 130	4.82	37.6	inactive
Cc1cc(C)cc(S(=O)(=O)n2c(SCC(=O)Nc3ccc(S(C)(=O)=O)cc3Cl)nc3ccc(Cl)cc32)c1	7	inactive	3.59	0.5	2.61	inactive
COC(=O)c1ccc(NC(=O)CSc2nc3ccc(Cl)cc3n2Cc2cc(C)cc(C)c2)c(Cl)c1	< 1	inactive	105	> 105	> 227	inactive
Cc1cc(C)cc(Cn2c(SCC(=O)Nc3ccc(S(C)(=O)=O)cc3Cl)nc3ccc(Cl)cc32)c1	< 1	inactive	88.8	> 88.8	70.5	inactive
O=C1Nc2ccc(Cl)cc2[C@@](C#CC2CC2)(C(F)(F)F)O1 [EFAVIRENZ]			> 6.34	0.006		
Cc1cc(C)cc(S(=O)(=O)n2c(SCC(=O)Nc3ccc(S(N)(=O)=O)cc3Cl)nc3ccccc32)c1	1280	inactive	25.6	0.02	18.5	inactive
Cc1cc(C)cc(Cn2c(SCC(=O)Nc3ccccc3[N+](=O)[O-])nc3ccccc32)c1	184	inactive	194	1.05	3.91	inactive
Cc1cc(C)cc(S(=O)(=O)n2c(SCC(=O)Nc3ccc(S(C)(=O)=O)cc3Cl)nc3ccccc32)c1	> 5540	inactive	> 222	0.04	0.12	inactive
Cc1cc(C)cc(Cn2c(SCC(=O)Nc3ccc(C)cc3Cl)nc3ccccc32)c1	32.1	inactive	49.1	1.53	179	inactive
Cc1cc(C)cc(S(=O)(=O)n2c(=S)[nH]c3ccc(Cl)cc32)c1	1860	inactive	93.1	0.05	1.76	inactive
Cc1cc(C)cc(S(=O)(=O)n2c(SCC(=O)Nc3ccccc3Cl)nc3ccccc32)c1	1220	inactive	107	0.088	51.9	inactive
Cc1cc(C)cc(Cn2c(SCC(=O)Nc3ccccc3[N+](=O)[O-])nc3ccc(Cl)cc32)c1	≤ 5	inactive	131	≥ 26	> 249	inactive
Cc1cc(C)cc(Cn2c(SCC(=O)Nc3ccc(S(N)(=O)=O)cc3Cl)nc3ccccc32)c1	530	inactive	111	0.21	1.02	inactive
Cc1cc(C)cc(Cn2c(SCC(=O)Nc3ccc(C)cc3Cl)nc3ccc(Cl)cc32)c1	< 1	inactive	79.3	> 79.3	> 248	inactive
Cc1cc(C)cc(S(=O)(=O)n2c(SCC(=O)Nc3ccc(S(N)(=O)=O)cc3Cl)nc3ccc(Cl)cc32)c1	38	inactive	23.4	0.62	3.04	inactive

— ChEMBL document CHEMBL3112470, “Design and synthesis of N₁-aryl-benzimidazoles 2-substituted as novel HIV-1 non-nucleoside reverse transcriptase inhibitors” (Bioorg Med Chem, 2014)
